In brackets after ≈: the same amount, converted by molar mass.
Columns and labels:
Assay type in all cases: functional
Staphylococcus aureus [1] = assay: Antibacterial activity against Staphylococcus aureus RN4220 by broth microdilution method
Procedure, shortened: (§1)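 Broth microdilution MIC following National Committee for Clinical Laboratory Standards methods. Plasmid-borne GyrB in transformed S. aureus strains was overexpressed by adding 100 ng/ml doxycycline.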

Staphylococcus aureus [2] = assay: Antimicrobial activity against Staphylococcus aureus 286607-R1 by broth microdilution method; procedure, shortened: as §1
Staphylococcus aureus [3] = assay: Antimicrobial activity against Staphylococcus aureus 286607-R1 harboring wild type gyrB by broth microdilution method; procedure, shortened: as §1
Staphylococcus aureus [4] = assay: Antimicrobial activity against Staphylococcus aureus RN4220 expressing gyrB D437N mutant gene by broth microdilution method; procedure, shortened: as §1
Staphylococcus aureus [5] = assay: Antibacterial activity against methicillin-susceptible Staphylococcus aureus UC9218 by broth microdilution method; procedure, shortened: as §1
Staphylococcus aureus [6] = assay: Antibacterial activity against Staphylococcus aureus UC9218 by broth microdilution method in presence of 25% serum; procedure, shortened: as §1
Staphylococcus aureus [7] = assay: Antibacterial activity against Staphylococcus aureus UC9218 by broth microdilution method in presence of 50% serum; procedure, shortened: as §1
Staphylococcus aureus [8] = assay: Antibacterial activity against methicillin and ciprofloxacin-resistant Staphylococcus aureus UC12673 by broth microdilution method; procedure, shortened: as §1
Staphylococcus aureus [9] = assay: Antibacterial activity against methicillin-resistant Staphylococcus aureus UC9213 by broth microdilution method; procedure, shortened: as §1
[10] = tested on: Staphylococcus epidermidis; assay: Antibacterial activity against methicillin and ciprofloxacin-resistant Staphylococcus epidermidis UC12084 by broth microdilution method; procedure, shortened: as §1
Streptococcus pneumoniae [11] = assay: Antibacterial activity against Streptococcus pneumoniae UC9912 by broth microdilution method; procedure, shortened: as §1
Streptococcus pneumoniae [12] = assay: Antibacterial activity against Streptococcus pneumoniae UC15142 by broth microdilution method; procedure, shortened: as §1
Streptococcus pyogenes = assay: Antibacterial activity against Streptococcus pyogenes UC152 by broth microdilution method; procedure, shortened: as §1
Enterococcus faecalis = assay: Antibacterial activity against Enterococcus faecalis UC9217 by broth microdilution method; procedure, shortened: as §1
Enterococcus faecium = assay: Antibacterial activity against Enterococcus faecium UC12712 by broth microdilution method; procedure, shortened: as §1
Haemophilus influenzae = assay: Antibacterial activity against Haemophilus influenzae UC30063 by broth microdilution method; procedure, shortened: as §1
Moraxella catarrhalis = assay: Antibacterial activity against Moraxella catarrhalis UC3067 by broth microdilution method; procedure, shortened: as §1
Escherichia coli = assay: Antibacterial activity against Escherichia coli UC6674 by broth microdilution method; procedure, shortened: as §1
Klebsiella pneumoniae = assay: Antibacterial activity against Klebsiella pneumoniae UC12081 by broth microdilution method; procedure, shortened: as §1
Pseudomonas aeruginosa = assay: Antibacterial activity against Pseudomonas aeruginosa UC6676 by broth microdilution method; procedure, shortened: as §1
Staphylococcus aureus [13] = assay: Antibacterial activity against methicillin-susceptible Staphylococcus aureus by broth microdilution method; procedure, shortened: as §1
Staphylococcus aureus [14] = assay: Antibacterial activity against methicillin-resistant Staphylococcus aureus by broth microdilution method; procedure, shortened: as §1
Staphylococcus aureus [15] = assay: Antibacterial activity against ciprofloxacin-resistant Staphylococcus aureus by broth microdilution method; procedure, shortened: as §1
Streptococcus pneumoniae [16] = assay: Antibacterial activity against Streptococcus pneumoniae by broth microdilution method; procedure, shortened: as §1
Streptococcus pneumoniae [17] = assay: Antibacterial activity against ciprofloxacin-resistant Streptococcus pneumoniae by broth microdilution method; procedure, shortened: as §1

CCn1cc(C(=O)O)c(=O)c2ccc(C)nc21 [NALIDIXIC ACID]
MIC (Staphylococcus aureus [1]): 32 mg/L (≈ 138 µM) | MIC (Staphylococcus aureus [2]): 64 mg/L (≈ 276 µM) | MIC (Staphylococcus aureus [3]): 32 mg/L (≈ 138 µM) | MIC (Staphylococcus aureus [4]): 32 mg/L (≈ 138 µM)

CCn1cc(C(=O)O)c(=O)c2cc(F)c(N3CCNCC3)cc21 [NORFLOXACIN]
MIC (Staphylococcus aureus [1]): 0.5 mg/L (≈ 1.57 µM) | MIC (Staphylococcus aureus [2]): 2 mg/L (≈ 6.26 µM) | MIC (Staphylococcus aureus [3]): 0.5 mg/L (≈ 1.57 µM) | MIC (Staphylococcus aureus [4]): 0.5 mg/L (≈ 1.57 µM)

O=C(N[C@H](CO)[C@H](O)c1ccc([N+](=O)[O-])cc1)C(Cl)Cl [CHLORAMPHENICOL]
MIC (Staphylococcus aureus [1]): 8 mg/L (≈ 24.8 µM) | MIC (Staphylococcus aureus [2]): 8 mg/L (≈ 24.8 µM) | MIC (Staphylococcus aureus [3]): 8 mg/L (≈ 24.8 µM) | MIC (Staphylococcus aureus [4]): 8 mg/L (≈ 24.8 µM)

CN(C)[C@@H]1C(O)=C(C(N)=O)C(=O)[C@@]2(O)C(O)=C3C(=O)c4c(O)cccc4[C@@](C)(O)[C@H]3C[C@@H]12 [TETRACYCLINE]
MIC (Staphylococcus aureus [1]): 0.125 mg/L (≈ 0.281 µM) | MIC (Staphylococcus aureus [2]): 0.125 mg/L (≈ 0.281 µM) | MIC (Staphylococcus aureus [3]): 0.125 mg/L (≈ 0.281 µM) | MIC (Staphylococcus aureus [4]): 0.125 mg/L (≈ 0.281 µM)

CO[C@H]1/C=C/O[C@@]2(C)Oc3c(C)c(O)c4c(O)c(c(/C=N/N5CCN(C)CC5)c(O)c4c3C2=O)NC(=O)/C(C)=C\C=C\[C@H](C)[C@H](O)[C@@H](C)[C@@H](O)[C@@H](C)[C@H](OC(C)=O)[C@@H]1C [RIFAMPIN]
MIC (Staphylococcus aureus [1]): < 0.625 mg/L | MIC (Staphylococcus aureus [2]): < 0.625 mg/L

CC1(C)S[C@@H]2[C@H](NC(=O)[C@H](N)c3ccccc3)C(=O)N2[C@H]1C(=O)O [AMPICILLIN]
MIC (Staphylococcus aureus [1]): 2 mg/L (≈ 5.72 µM) | MIC (Staphylococcus aureus [2]): 4 mg/L (≈ 11.4 µM) | MIC (Staphylococcus aureus [3]): 2 mg/L (≈ 5.72 µM) | MIC (Staphylococcus aureus [4]): 2 mg/L (≈ 5.72 µM)

NC[C@H]1O[C@H](O[C@H]2[C@H](O)[C@@H](O[C@H]3O[C@H](CO)[C@@H](O)[C@H](N)[C@H]3O)[C@H](N)C[C@@H]2N)[C@H](O)[C@@H](O)[C@@H]1O [KANAMYCIN]
MIC (Staphylococcus aureus [1]): 2 mg/L (≈ 4.13 µM) | MIC (Staphylococcus aureus [2]): 4 mg/L (≈ 8.26 µM) | MIC (Staphylococcus aureus [3]): 2 mg/L (≈ 4.13 µM) | MIC (Staphylococcus aureus [4]): 2 mg/L (≈ 4.13 µM)

C[C@H]1CN2c3ccc([N+](=O)[O-])cc3CC3(C(=O)NC(=O)NC3=O)[C@@H]2[C@@H](C)O1
MIC (Staphylococcus aureus [5]): 128 mg/L (≈ 342 µM) | MIC (Staphylococcus aureus [6]): 128 mg/L | MIC (Staphylococcus aureus [7]): > 128 mg/L | MIC (Staphylococcus aureus [8]): > 64 mg/L | MIC (Staphylococcus aureus [9]): > 64 mg/L | MIC [10]: > 64 mg/L | MIC (Streptococcus pneumoniae [11]): > 128 mg/L | MIC (Streptococcus pneumoniae [12]): > 128 mg/L | MIC (Streptococcus pyogenes): > 64 mg/L | MIC (Enterococcus faecalis): > 128 mg/L | MIC (Enterococcus faecium): > 64 mg/L | MIC (Haemophilus influenzae): > 128 mg/L | MIC (Moraxella catarrhalis): > 64 mg/L | MIC (Escherichia coli): > 128 mg/L | MIC (Klebsiella pneumoniae): > 64 mg/L | MIC (Pseudomonas aeruginosa): > 64 mg/L | MIC (Staphylococcus aureus [13]): > 64 mg/L | MIC50 (Staphylococcus aureus [13]): > 64 mg/L | MIC90 (Staphylococcus aureus [13]): > 64 mg/L | MIC (Staphylococcus aureus [14]): > 64 mg/L | MIC50 (Staphylococcus aureus [14]): > 64 mg/L | MIC90 (Staphylococcus aureus [14]): > 64 mg/L | MIC (Staphylococcus aureus [15]): 64 mg/L (≈ 171 µM) | MIC50 (Staphylococcus aureus [15]): 64 mg/L (≈ 171 µM) | MIC90 (Staphylococcus aureus [15]): > 64 mg/L | MIC (Streptococcus pneumoniae [16]): > 64 mg/L | MIC50 (Streptococcus pneumoniae [16]): > 64 mg/L | MIC90 (Streptococcus pneumoniae [16]): > 64 mg/L | MIC (Streptococcus pneumoniae [17]): > 64 mg/L | MIC50 (Streptococcus pneumoniae [17]): > 64 mg/L | MIC90 (Streptococcus pneumoniae [17]): > 64 mg/L

Source: ChEMBL document CHEMBL1275477, “Discovery and characterization of QPT-1, the progenitor of a new class of bacterial topoisomerase inhibitors” (Antimicrob Agents Chemother, 2008)
